From ChEMBL document CHEMBL5154924, “Discovery of In Vivo Active Sphingosine-1-phosphate Transporter (Spns2) Inhibitors” (J Med Chem, 2022)
Calls of active or inactive are those of the source. No cut-off for these calls is given here.

Test system: not listed separately
Test: Half life in Sprague-Dawley rat plasma at 10 mg/kg, ip by LC-MS/MS analysis
Type: ADME, organism-based
Settings: not given
How it was run: (§1)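 Single intraperitoneal dose to 4-week-old male rats (n = 4); vehicle 36.1% PEG400/9.1% ethanol/4.6% Solutol/50% H₂O. Tail-nick whole blood (ca. 70 μL) collected at 0, 0.5, 1, 2, 4, 6 and 24 h postdose. Plasma drug levels quantified by LC-MS/MS with an internal standard.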

SMILES	half-life
CCCCCCCCCCc1ccc(-c2noc(CCCN)n2)cc1.Cl	> 8 h

Test system: Mus musculus
Test: In vivo inactivation of Spns2 gene in C57BL/6j mouse assessed as decrease in circulating lymphocytes at 20 mg/kg, ip measured after 4 hrs by blood analyzer
Type: functional, organism-based
Settings: not given
How it was run: (§2)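 Blood drawn 4 h postdose. Lymphocytes counted from 20 μL blood on a haematology analyzer; plasma S1P quantified by LC-MS/MS. Compared with vehicle-treated controls by t-test.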

SMILES	inhibition
CCCCCCCCCCc1ccc(-c2noc(CCCN)n2)cc1.Cl	Active

Test system: not listed separately
Test: Drug concentration in Sprague-Dawley rat plasma at 10 mg/kg, ip at 2 hrs by LC-MS/MS analysis
Type: ADME, organism-based
Settings: not given
How it was run: as §1

SMILES	concentration at 2 h
CCCCCCCCCCc1ccc(-c2noc(CCCN)n2)cc1.Cl	5 µM

Species: Mus musculus
Test: Selectivity ratio of IC50 for mouse SphK1 to recombinant mouse Snps2
Settings: not given

SMILES	Ratio IC50
CCCCCCCCCCc1ccc(-c2noc(CCCN)n2)cc1.Cl	15

Biological target: T1, Sphingosine-1-phosphate transporter SPNS2 (Mus musculus, UniProt Q91VM4)
T1 sequence (Q91VM4 whole entry): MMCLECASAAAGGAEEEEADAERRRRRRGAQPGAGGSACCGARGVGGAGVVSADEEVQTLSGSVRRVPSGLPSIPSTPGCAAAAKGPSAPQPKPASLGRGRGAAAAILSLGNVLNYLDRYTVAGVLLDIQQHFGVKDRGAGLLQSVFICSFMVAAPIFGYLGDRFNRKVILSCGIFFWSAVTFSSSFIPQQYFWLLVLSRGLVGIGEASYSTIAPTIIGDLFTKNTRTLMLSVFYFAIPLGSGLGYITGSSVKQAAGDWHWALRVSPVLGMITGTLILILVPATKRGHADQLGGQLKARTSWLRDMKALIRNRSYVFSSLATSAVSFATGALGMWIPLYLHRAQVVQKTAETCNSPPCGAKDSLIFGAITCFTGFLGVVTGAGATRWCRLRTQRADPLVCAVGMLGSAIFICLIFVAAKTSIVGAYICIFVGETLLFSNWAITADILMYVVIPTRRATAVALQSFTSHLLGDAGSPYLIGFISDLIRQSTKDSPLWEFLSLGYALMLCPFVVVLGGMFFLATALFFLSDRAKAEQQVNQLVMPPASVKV
Test: (§3) Inhibition of mouse Spns2 transfected in human HeLa cells by measuring S1P release by LC/MS analysis
Type: cell-based
Settings: not given
How it was run: (§4)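 Mouse Spns2-transfected HeLa cells (G418-selected) held 18–20 h in RPMI 1640/0.2% fatty acid-free BSA containing 1 mM 4-deoxypyridoxine, 2 mM NaF and 0.2 mM Na₃VO₄ across a compound concentration series. Released S1P quantified by LC-MS/MS with d₇-S1P internal standard; IC50 calculated from the concentration–effect curve.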

SMILES	IC50
CCCCCCCCCCc1ccc(-c2noc(CCCN)n2)cc1.Cl	1.93 µM

Biological target: T2, Sphingosine-1-phosphate transporter SPNS2 (Mus musculus) (UniProt Q91VM4)
T2 sequence (whole entry): T1 sequence (Q91VM4 whole entry)
Test: as §3
Type: cell-based
Settings: dose <= 5.0 µM, DDE = dose-dependent effect
How it was run: as §4

SMILES	inhibition
CCCCCCCCCCc1ccc(-c2noc(CCCN)n2)cc1.Cl	Dde

Biological target: T3, Sphingosine kinase 2 (Mus musculus, UniProt Q9JIA7)
T3 sequence (Q9JIA7 whole entry): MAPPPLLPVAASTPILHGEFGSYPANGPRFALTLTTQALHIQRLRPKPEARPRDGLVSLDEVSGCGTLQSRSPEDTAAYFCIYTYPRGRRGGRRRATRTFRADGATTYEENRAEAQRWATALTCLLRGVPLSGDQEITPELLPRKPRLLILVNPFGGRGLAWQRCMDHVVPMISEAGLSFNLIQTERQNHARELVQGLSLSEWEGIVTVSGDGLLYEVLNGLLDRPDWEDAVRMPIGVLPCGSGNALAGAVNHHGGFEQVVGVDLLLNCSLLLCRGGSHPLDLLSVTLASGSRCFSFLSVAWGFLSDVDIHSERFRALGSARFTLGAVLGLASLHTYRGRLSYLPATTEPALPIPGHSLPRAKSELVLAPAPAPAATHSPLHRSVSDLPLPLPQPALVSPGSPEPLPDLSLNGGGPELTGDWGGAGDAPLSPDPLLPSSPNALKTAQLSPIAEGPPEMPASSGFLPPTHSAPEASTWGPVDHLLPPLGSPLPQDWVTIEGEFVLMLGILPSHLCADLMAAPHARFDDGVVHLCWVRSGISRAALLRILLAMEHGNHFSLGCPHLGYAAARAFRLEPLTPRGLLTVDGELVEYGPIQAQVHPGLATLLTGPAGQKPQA
Test: Inhibition of recombinant mouse SphK2 transfected in HEK293T cells using D-erythro-sphingosine measured after 20 mins in presence of gamma-[p32]-ATP by autoradiography and liquid scintillation counting method
Type: cell-based
Settings: not given
How it was run: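 Lysate of mouse SphK2 from baculovirus-infected Sf9 or transfected HEK293T cells (0.02–0.03 mg protein). Buffer: 20 mM Tris-Cl pH 7.4 with MgCl₂, phosphatase/protease inhibitors, 10% glycerol and 1 M KCl. Substrate 5 μM D-erythro-sphingosine, 10 μM γ-[³²P]ATP, compound 10–30,000 nM. Reaction run 20 min at 37 °C, then lipids extracted and separated by TLC. Product detected by autoradiography and quantified by scintillation counting; run in duplicate.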

SMILES	IC50
CCCCCCCCCCc1ccc(-c2noc(CCCN)n2)cc1.Cl	30 µM

Test system: Rattus norvegicus
Test: In vivo inactivation of Spns2 gene in Sprague-Dawley rat assessed as decrease in circulating lymphocytes at 10 mg/kg, ip measured upto 24 hrs by blood analyzer
Type: functional
Set-up: scale not given: the % may be the effect or the level left
Settings: not given
How it was run: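 Male rats 4 weeks old (n = 4) received a single intraperitoneal dose in PEG400/ethanol/Solutol/water vehicle. Tail-nick blood sampled at 0, 0.5, 1, 2, 4, 6 and 24 h. Lymphocytes counted from 20 μL blood on a haematology analyzer; counts compared with time 0.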

SMILES	Activity
CCCCCCCCCCc1ccc(-c2noc(CCCN)n2)cc1.Cl	25%

Test system: Mus musculus
Test: In vivo inactivation of Spns2 gene in C57BL/6j mouse assessed as decrease in plasma S1P at 20 mg/kg, ip measured after 4 hrs by LC-MS/MS analysis
Type: functional, organism-based
Settings: not given
How it was run: as §2

SMILES	inhibition
CCCCCCCCCCc1ccc(-c2noc(CCCN)n2)cc1.Cl	Active

Test system: not listed separately
Test: Drug concentration in Sprague-Dawley rat plasma at 10 mg/kg, ip at 24 hrs by LC-MS/MS analysis
Type: ADME, organism-based
Settings: not given
How it was run: as §1

SMILES	concentration at 24 h
CCCCCCCCCCc1ccc(-c2noc(CCCN)n2)cc1.Cl	2 µM

Biological target: Sphingosine kinase 1 (Mus musculus, UniProt Q8CI15)
Sequence (Q8CI15 whole entry): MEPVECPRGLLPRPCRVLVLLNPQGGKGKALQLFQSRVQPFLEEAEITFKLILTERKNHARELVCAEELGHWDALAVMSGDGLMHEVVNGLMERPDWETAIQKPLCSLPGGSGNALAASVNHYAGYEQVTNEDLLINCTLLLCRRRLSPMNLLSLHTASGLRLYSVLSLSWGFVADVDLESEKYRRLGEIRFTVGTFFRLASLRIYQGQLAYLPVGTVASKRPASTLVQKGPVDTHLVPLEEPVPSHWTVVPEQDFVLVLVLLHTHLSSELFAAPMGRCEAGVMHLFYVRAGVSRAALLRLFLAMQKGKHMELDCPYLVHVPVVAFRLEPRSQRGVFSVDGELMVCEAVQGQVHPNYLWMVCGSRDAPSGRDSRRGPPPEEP
Test: Inhibition of recombinant mouse SphK1 transfected in HEK293T cells using D-erythro-sphingosine measured after 20 mins in presence of gamma-[p32]-ATP by autoradiography and liquid scintillation counting method
Type: cell-based
Settings: not given

SMILES	IC50
CCCCCCCCCCc1ccc(-c2noc(CCCN)n2)cc1.Cl	≥ 30 µM

Biological target: T2, Sphingosine-1-phosphate transporter SPNS2 (Mus musculus)
Test: Inhibition of mouse Spns2 transfected in human HeLa cells by measuring S1P release at 2 uM by LC/MS analysis relative to control
Type: cell-based
Settings: not given
How it was run: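 HeLa cells stably transfected with mouse Spns2 and selected with G418, grown to near confluence. Medium replaced with RPMI 1640/0.2% fatty acid-free BSA containing 1 mM 4-deoxypyridoxine, 2 mM NaF and 0.2 mM Na₃VO₄. Compound added to duplicate wells, incubated 18–20 h. Medium S1P measured by LC-MS/MS against d₇-S1P after TCA precipitation and methanol extraction. Inhibition expressed relative to no-inhibitor control.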

SMILES	inhibition
CCCCCCCCCCc1ccc(-c2noc([C@H]3CCNC3)n2)cc1	26%
CCCCCCCCCCc1ccc(-c2noc(C3CCNCC3)n2)cc1	66%
CCCCCCCCCCc1ccc(-c2noc(CCCN3CCCCC3)n2)cc1	0%
CCCCCCCCCCc1ccc(-c2noc(CN3CCNCC3)n2)cc1	19%
CCCCCCCCCCc1ccc(-c2ccn(CCCN)n2)cc1	44%
CCCCCCCCCCc1ccc(-c2noc(CCN)n2)cc1	59%
CCCCCCCCCCc1ccc(-c2noc([C@@H](N)CCCCN)n2)cc1	43%
CCCCCCCCCCc1ccc(-c2noc(CN)n2)cc1	62%
CCCCCCc1ccc(-c2noc(CCCN)n2)cc1	55%
CCCCCCCCCCc1ccc(-c2csc(CCCN)n2)cc1	45%
CCCCCCCCCCc1ccc(-c2noc(CC(O)CN(C)C)n2)cc1 (configuration not stated)	61%
CCCCCCCCCc1ccc(Cc2noc(CCCN)n2)cc1	34%
CCCCCCCCCCc1ccc(-c2noc([C@@H]3CCC[C@@H](N)C3)n2)cc1	13%
CCCCCCCCCc1ccc(-c2noc(CCCN)n2)cc1	61%
CCCCCCCCCOc1ccc(-c2noc(CCCN)n2)cc1C(F)(F)F	24%
CCCCCCCCCCc1ccc(-c2noc(CC(O)CN3CCCC3)n2)cc1 (configuration not stated)	21%
CCCCCCCCCCc1ccc(-c2noc(C(Cl)CCN)n2)cc1 (configuration not stated)	5%
CCCCCCCCCCc1ccc(-c2noc(CC[C@@H](N)C(=O)O)n2)cc1	5%
CCCCCCCCCCc1ccc(-c2noc(CC(CN)OC(C)=O)n2)cc1 (configuration not stated)	0%
CCCCCCCCCCc1ccc(-c2noc(CCCN3CCOCC3)n2)cc1	2%

SMILES	inhibition
CCCCCCCCCCc1ccc(-c2noc(-c3cccc(CN)c3)n2)cc1	2%
CCCCCCCCCCc1ccc(-c2noc(CCCN3CCCC3)n2)cc1	3%
CCCCCCCCCCc1ccc(-c2noc(C3CNC3)n2)cc1	65%
CCCCCCCCCOc1ccc(-c2noc(CCCN)n2)cc1	49%
CCCCCCCCCCc1ccc(-c2noc(C[C@H](C)N)n2)cc1	44%
CCCCCCCCCCc1ccc(-c2noc(CCCNC)n2)cc1	45%
CCCCCCCCCCc1cccc(-c2noc(CCCN)n2)c1	26%
CCCCCCCCCCc1ccc(-c2noc(CCCN(C)C)n2)cc1	8%
CCCCCCCCCCc1ccc(-c2noc([C@@H](N)CCCN)n2)cc1	40%
CCCCCCCCCCc1ccc(-c2noc([C@H]3CCCN3)n2)cc1	12%
CCCCCCCCCCc1ccc(-c2noc(CC(O)CN)n2)cc1 (configuration not stated)	59%
CCCCCCCCCCc1ccc(-c2noc([C@H](CCCCN)NC(C)=O)n2)cc1	40%
CCCCCCCCCCc1ccc(-c2noc([C@H](N)CCCCN)n2)cc1	50%
CCCCCCCOc1ccc2cc(-c3noc(CCCN)n3)ccc2c1	8%
CCCCCCCCCCc1ccc(-c2noc([C@@H]3CCNC3)n2)cc1	62%
CCCCCCCCCCc1ccc(-c2cnn(CCCN)c2)cc1	50%
CCCCCCCCCCc1ccc(-c2coc(CCCN)n2)cc1	49%
CCCCCCCCC(=O)Nc1ccc(-c2noc(CCCN)n2)cc1	35%
CCCCCCCCc1ccc(-c2noc(CCCN)n2)cc1	70%
CCCCCCCCc1ccc(CCc2noc(CCCN)n2)cc1	40%

SMILES	inhibition
CCCCCCCCCCc1ccc(-c2nnc(CCCN)o2)cc1	59%
CCCCCCCCCCc1ccc(-c2noc(CCCCN)n2)cc1	55%
CCCCCCCCCOc1ccc(-c2noc(CCCN)n2)cc1F	50%
CCCCCCCCCCc1ccc(-c2c[nH]c(CCCN)n2)cc1	63%
CCCCCCCC(=O)NCc1ccc(-c2noc(CCCN)n2)cc1	11%
CCCCCCCCCCCc1ccc(-c2noc(CCCN)n2)cc1	49%
CCCCCCCCCCc1ccc(-c2noc(CC(O)CN3CCOCC3)n2)cc1 (configuration not stated)	0%
CCCCCCCCCCc1ccc(-c2noc(CC(O)CNCC)n2)cc1 (configuration not stated)	5%
CCCCCCCCCCc1ccc(-c2noc([C@@H](N)CCN)n2)cc1	14%
CCCCCCCCCCc1ccc(-c2noc(CC(O)CN3CCCCC3)n2)cc1 (configuration not stated)	2%
CCCCCCCCNC(=O)c1ccc(-c2noc(CCCN)n2)cc1	0%
CCCCCCCCCCc1ccc(-c2noc(CC3CNC3)n2)cc1	63%
CCCCCCCCCCc1ccc(-c2ccnn2CCCN)cc1	45%
CCCCCCCCCCc1ccc(-c2noc([C@@H]3CC[C@H](N)C3)n2)cc1	38%
CCCCCCCCCCc1ccc(-c2noc([C@H]3CCC[C@@H](N)C3)n2)cc1	29%
CCCCCCCc1ccc(-c2noc(CCCN)n2)cc1	52%
CCCCCCCCCCc1ccc(-c2cn(C)c(CCCN)n2)cc1	51%
CCCCCCCCCCc1ccc(-c2noc(C[C@@H]3CCNC3)n2)cc1	44%
CCCCCCCCCCc1ccc(-c2noc(CCCN)n2)cc1.Cl	67%
CCCCCCCCCCc1ccc(-c2noc([C@@H]3CCCN3)n2)cc1	21%

Species: Mus musculus
Test: Selectivity ratio of IC50 for mouse SphK2 to recombinant mouse Snps2
Settings: not given

SMILES	Ratio IC50
CCCCCCCCCCc1ccc(-c2noc(CCCN)n2)cc1.Cl	15
